# In publication PMC4539249 (ACS infectious diseases, 2015):
# Where two headings read alike, the source gives them in different places.
# Experiments:
# [1] = in vitro; conditions: human
# [2] = tested on: T. brucei bloodstream form (BSF) parasites; experiment: T. brucei growth inhibition; type: cell-based, Trypanosoma brucei brucei Lister 427; conditions: Trypanosoma brucei, read-out: T. brucei EC50
# [3] = tested on: T. brucei brucei Lister 427; experiment: T. brucei brucei Lister 427 mouse model of infection; type: in vivo, BALB/C mice; conditions: treated mice, i.p. for 4 days (8 at 3 and 10 mg/kg)
# [4] = tested on: AT-rich DNA dodecamer duplex; conditions: DSC, shift on inhibitor binding; cited from earlier work
# [5] = in vitro; conditions: human; remark: listed apart in the source
# [6] = target: T1, human FPPS (Homo sapiens, UniProt P14324); experiment: Human FPPS inhibition; type: biochemical; conditions: read-out: IC50 against human FPPS
# T1 sequence (P14324 1-419): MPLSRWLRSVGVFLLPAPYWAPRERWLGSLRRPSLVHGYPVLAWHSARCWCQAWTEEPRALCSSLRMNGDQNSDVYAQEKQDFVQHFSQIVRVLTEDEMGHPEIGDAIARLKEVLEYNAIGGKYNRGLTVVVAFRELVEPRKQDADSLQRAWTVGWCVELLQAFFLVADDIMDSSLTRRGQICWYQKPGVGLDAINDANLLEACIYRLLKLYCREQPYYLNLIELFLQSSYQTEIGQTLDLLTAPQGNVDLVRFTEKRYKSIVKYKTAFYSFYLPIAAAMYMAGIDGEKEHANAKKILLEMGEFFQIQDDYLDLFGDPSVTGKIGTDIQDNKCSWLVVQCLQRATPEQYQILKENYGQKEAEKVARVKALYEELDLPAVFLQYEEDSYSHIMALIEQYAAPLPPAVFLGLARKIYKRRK
# [7] = target: T. brucei farnesyl diphosphate synthase (TbFPPS) (Trypanosoma brucei, UniProt Q57WF1); experiment: TbFPPS inhibition, coupled colorimetric assay; type: biochemical; conditions: read-out: TbFPPS IC50; duplicate ± SD; highest inhibitor concentration 316 μM
# [8] = tested on: T. brucei k-DNA and nuclear DNA replication; experiment: Visualization of DNA replication; type: cell-based, Trypanosoma brucei; conditions: EdU click chemistry, 72 h treatment
# In short: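 Bloodstream-form trypanosomes, after 72 h exposure to test compound (DMSO vehicle as control), were pulsed 16 h with EdU, washed in PBS, fixed in cold 100% ethanol and dried. EdU was detected by Cu(I)-catalysed click labelling with Alexa Fluor 488 azide ([…]), and the cells were counterstained with 10 μg/ml DAPI. Nuclear and k-DNA signals were assessed by fluorescence microscopy.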
# [9] = treatment of the second or neurological phase of HAT; no reference given; cited from earlier work
smiles,measurement,setting,value
"N=C(N)c1ccc(OCCCCCOc2ccc(C(=N)N)cc2)cc1 [compound 2, pentamidine]",CC50 at 72 h,[1],< 400 nM
same,EC50,[2]; 72 h,5.5 nM
same,EC50,[2],5 nM
same,parasitemia,[3],no parasitemia observed
same,ΔTm,[4],2.7 °C
same,CC50 at 72 h,[5],< 400 nM
N=C(N)c1ccc(-c2ccc(-c3ccc(C(=N)N)cc3)o2)cc1 [compound 6],IC50,[6],~50000 nM
same,IC50,[7],~50000 nM
CC[n+]1c(-c2ccccc2)c2cc(N)ccc2c2ccc(N)cc21 [ethidium bromide],k-DNA replication in T. brucei,[8],completely blocked
"Nc1nc(N)nc(Nc2ccc([As]3SCC(CO)S3)cc2)n1 (stereo not shown) [compound 3, melarsoprol]",lethal in patients,[9],5-10%
